Values after ≈ are worked out from the molar mass of the structure shown.
How the values were obtained:
Type in all cases: functional
Vibrio parahaemolyticus = experiment: Antimicrobial activity against multidrug-resistant Vibrio parahaemolyticus 7001 after 24 hrs by microtiter plate based MIC assay; conditions: Vibrio parahaemolyticus, 7001, 24 h
How it was run: (§1)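 Broth microdilution MIC in LB broth. Compounds were twofold serially diluted in 0.5% MeOH, and reference antibiotics were diluted from 40 to 0.31 μg/mL per well. The bacterial inoculum was adjusted by turbidity at 600 nm to a 0.5 McFarland standard. Test solution was added at one part to nine parts culture, then incubated at 36 °C for 24 h. The assay was run in triplicate, with vehicle-matched blank growth controls.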

Staphylococcus aureus [1] = experiment: Antimicrobial activity against methicillin-resistant Staphylococcus aureus 3089 after 24 hrs by microtiter plate based MIC assay; conditions: Staphylococcus aureus, 3089, 24 h; how it was run: as §1
Staphylococcus aureus [2] = experiment: Antimicrobial activity against Staphylococcus aureus SG 511 after 24 hrs by microtiter plate based MIC assay; conditions: SG 511, 24 h; how it was run: as §1

| Compound | MIC (Vibrio parahaemolyticus) [µg/mL] | MIC (Staphylococcus aureus [1]) [µg/mL] | MIC (Staphylococcus aureus [2]) [µg/mL] |
| --- | --- | --- | --- |
| CCCCCCCC[C@]1(OC)O[C@@H](OC)c2c(O)cccc21 [PAECILOCIN C] | > 40 | 40 (≈ 130 µM) | 20 (≈ 64.8 µM) |
| C[C@H]1COc2c(N3CCN(C)CC3)c(F)cc3c(=O)c(C(=O)O)cn1c23.C[C@H]1COc2c(N3CCN(C)CC3)c(F)cc3c(=O)c(C(=O)O)cn1c23.O [LEVOFLOXACIN] | 0.156 | – | – |
| CN[C@H](CC(C)C)C(=O)N[C@H]1C(=O)N[C@@H](CC(N)=O)C(=O)N[C@H]2C(=O)N[C@H]3C(=O)N[C@H](C(=O)N[C@H](C(=O)O)c4cc(O)cc(O)c4-c4cc3ccc4O)[C@H](O)c3ccc(c(Cl)c3)Oc3cc2cc(c3O[C@@H]2O[C@H](CO)[C@@H](O)[C@H](O)[C@H]2O[C@H]2C[C@](C)(N)[C@H](O)[C@H](C)O2)Oc2ccc(cc2Cl)[C@H]1O [VANCOMYCIN] | – | 0.625 (≈ 0.431 µM) | – |
| CCCCCCCC[C@@H]1OC(=O)c2c(O)cccc21 [PAECILOCIN A] | > 40 | > 40 | > 40 |
| CCCCCCCC[C@]1(OC)O[C@H](OC)c2c(O)cccc21 [PAECILOCIN B] | > 40 | 20 (≈ 64.8 µM) | 5 (≈ 16.2 µM) |
| CN(C)[C@@H]1C(O)=C(C(N)=O)C(=O)[C@@]2(O)C(O)=C3C(=O)c4c(O)cccc4[C@@](C)(O)[C@H]3C[C@@H]12 [TETRACYCLINE] | – | – | 1.25 (≈ 2.81 µM) |
